According to paper PMC4714695 (Cancer Science, 2015):
“Also recorded” adds a separate entry of the source. Where two headings read alike, the source gives them in different places.

Tests used:
[1] = tested on: Japanese patients with acute myeloid leukemia; assay: Phase I 3 + 3 dose escalation: dose-limiting toxicities and MTD; format: in vivo, human
Summary of the method: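 Open-label 3 + 3 escalation at 350, 400 and 450 mg (highest planned level), by 2-h IV infusion on days 1 and 15 of 28-day cycles; patients hospitalized in cycle 1. DLT: treatment-related CTCAE grade ≥3 non-hematologic AE in cycle 1. Exceptions: untreated nausea/vomiting, treatable grade 3 diarrhea, grade 3 febrile neutropenia or infection, lab abnormalities resolving within 5 days, grade 3 tumor lysis syndrome.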

Plasma pharmacokinetics = format: in vivo, human
[2] = tested on: White patients with relapsed or refractory AML; details: cited from earlier work
PLK1 = details: cited from earlier work
PLK3 = details: compared with PLK1; cited from earlier work
[3] = tested on: more than 50 unrelated kinases; details: more than 50 kinases tested; cited from earlier work
[4] = 450 mg, day 29 (cycle 2, day 1)
[5] = human, plasma, intravenous, 350 mg
[6] = human, plasma, intravenous, 400 mg
[7] = human, plasma, intravenous, 450 mg

Compound: CC[C@@H]1C(=O)N(C)c2cnc(Nc3ccc(C(=O)N[C@H]4CC[C@H](N5CCN(CC6CC6)CC5)CC4)cc3OC)nc2N1C(C)C [Volasertib]
- DLT in cycle 1 ([1]; 350 mg cohort): No DLT were reported
- DLT in cycle 1 ([1]; 400 mg cohort): No DLT were reported
- Patients with DLT in cycle 1 ([1]; 450 mg cohort 3, 6 evaluable patients): 1
- DLT observed (type) ([1]; 450 mg cohort 3, cycle 1): grade 4 abnormal liver function test; also recorded: reversible grade 4 liver function test abnormality
- Day on which the patient was considered recovered from the DLT ([1]; 450 mg, reduced to 400 mg in cycle 2): 38 days
- Total bilirubin in the patient with DLT ([1]; 450 mg, day 9 of cycle 1, reference 0.3–1.2 mg/dL): 1.1 mg/dL
- ALT in the patient with DLT ([1]; 450 mg, day 9 of cycle 1, reference 6–30 IU/L): 116 IU/L
- AST in the patient with DLT ([1]; 450 mg, day 9 of cycle 1, reference 13–33 IU/L): 131 IU/L
- ALT in the patient with DLT ([1]; 450 mg, day 11 of cycle 1): 711 IU/L
- AST in the patient with DLT ([1]; 450 mg, day 11 of cycle 1): 764 IU/L
- Total bilirubin in the patient with DLT ([1]; 450 mg, day 11 of cycle 1): 2.6 mg/dL
- ALT in the patient with DLT ([1]; 450 mg, day 16): 450 IU/L
- AST in the patient with DLT ([1]; 450 mg, day 16): 156 IU/L
- Total bilirubin in the patient with DLT ([1]; 450 mg, day 16): 3.8 mg/dL
- ALT in the patient with DLT [1, 4]: 38 IU/L
- AST in the patient with DLT [1, 4]: 15 IU/L
- Total bilirubin in the patient with DLT [1, 4]: 1.0 mg/dL
- Maximum tolerated dose (MTD) ([1]; intravenous 2-h infusion on days 1 and 15 of 28-day cycles): 450 mg
- Mean plasma concentration relative to maximum plasma concentration (Plasma pharmacokinetics; 24 h after administration): < 10%
- Dose dependence of exposure (Plasma pharmacokinetics; dose range 350–450 mg): increased dose‐proportionally
- Vd (Plasma pharmacokinetics; human, plasma, intravenous): 3540 to 4720 L
- clearance (Plasma pharmacokinetics; human, plasma, intravenous): 606 to 669 mL/min
- half-life (Plasma pharmacokinetics; human, plasma, intravenous): 108 to 130 h
- AUC(0-inf) (Plasma pharmacokinetics; [5]): 8720 ng·h/mL
- AUC(0-t) (Plasma pharmacokinetics; [5]): 7810 ng·h/mL
- Cmax (Plasma pharmacokinetics; [5]): 756 ng/mL
- Tmax (Plasma pharmacokinetics; [5]): 1.97 h
- clearance (Plasma pharmacokinetics; [5]): 669 mL/min
- half-life (Plasma pharmacokinetics; [5]): 117 h
- AUC(0-inf) (Plasma pharmacokinetics; [6]): 10400 ng·h/mL
- AUC(0-t) (Plasma pharmacokinetics; [6]): 9340 ng·h/mL
- Cmax (Plasma pharmacokinetics; [6]): 762 ng/mL
- Tmax (Plasma pharmacokinetics; [6]): 1.05 h
- clearance (Plasma pharmacokinetics; [6]): 643 mL/min
- half-life (Plasma pharmacokinetics; [6]): 130 h
- AUC(0-inf) (Plasma pharmacokinetics; [7]): 12400 ng·h/mL
- AUC(0-t) (Plasma pharmacokinetics; [7]): 11400 ng·h/mL
- Cmax (Plasma pharmacokinetics; [7]): 1060 ng/mL
- Tmax (Plasma pharmacokinetics; [7]): 1.53 h
- clearance (Plasma pharmacokinetics; [7]): 606 mL/min
- half-life (Plasma pharmacokinetics; [7]): 108 h
- AUC0–∞,norm (dose normalized), gMean (gCV%) (Plasma pharmacokinetics; plasma, after first infusion of volasertib 350 mg (n = 7)): 24.9 (27.8) ng·h/mL/mg
- AUC0–∞,norm (dose normalized), gMean (gCV%) (Plasma pharmacokinetics; plasma, after first infusion of volasertib 400 mg (n = 4)): 25.9 (54.7) ng·h/mL/mg
- AUC0–∞,norm (dose normalized), gMean (gCV%) (Plasma pharmacokinetics; plasma, after first infusion of volasertib 450 mg (n = 8)): 27.5 (22.8) ng·h/mL/mg
- DLT reported in White patients ([2]; 400 mg): mucosal inflammation
- DLT reported in White patients ([2]; 450 mg): pyrexia
- MTD in White patients ([2]; volasertib monotherapy, phase I): 450 mg
- Inhibition of PLK1 (PLK1): selectively inhibit
- Inhibition of PLK3 (PLK3): to a lesser extent
- Inhibition of unrelated kinases [3]: does not inhibit
